Assay results as given in ChEMBL document CHEMBL1147985, “Novel benzodifuran analogs as potent 5-HT2A receptor agonists with ocular hypotensive activity” (Bioorg Med Chem Lett, 2007).

Columns and labels:
[1] = molecular target: T1, 5-hydroxytryptamine receptor 2A (Rattus norvegicus, UniProt P14842); experiment: Displacement of [125I]DOI from 5HT2A receptor in rat cerebral cortex; assay type: tissue-based
Outline: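 Competition binding against the agonist radioligand [125I]DOI at rat brain (cerebral cortex) 5-HT2A receptors. Values are means of at least three experiments.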

[2] = molecular target: T1, 5-hydroxytryptamine receptor 2A; experiment: (§1) Agonist activity at 5HT2A receptor in rat A7r5 cells assessed as intracellular calcium mobilization relative to 5HT; assay type: functional, cell-based
Outline: (§2)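 Native 5-HT2 receptors in rat vascular smooth muscle A7r5 cells; receptor-mediated intracellular Ca2+ mobilization read on FLIPR. Emax expressed relative to the 5-HT response. Values are means of at least three experiments.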

[3] = molecular target: 5-hydroxytryptamine receptor 2A (Rattus norvegicus) (UniProt P14842); experiment: as §1; assay type: functional, cell-based; outline: as §2
[4] = molecular target: 5-hydroxytryptamine receptor 2B (Rattus norvegicus, UniProt P30994); experiment: Agonist activity at 5HT2B receptor in rat stomach fundus assessed as […] relative to 5HT; assay type: functional
Outline: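 Functional 5-HT2B response measured in isolated rat stomach fundus tissue, run by a contract lab. Emax given relative to 5-HT. Means of at least three experiments.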

[5] = molecular target: 5-hydroxytryptamine receptor 2A (Rattus norvegicus) (UniProt P14842); experiment: Agonist activity at 5HT2A receptor in rat A7r5 cells assessed as intracellular calcium mobilization; assay type: functional, cell-based; outline: as §2
Cynomolgus monkey = experiment: Reduction of intra ocular pressure in cynomolgus monkey at 300 ug; assay type: functional, organism-based, Macaca fascicularis, Eye; parameters: Activity: scale not given: the % may be the effect or the level left
[6] = molecular target: T2, 5-hydroxytryptamine receptor 2C (Rattus norvegicus) (UniProt P08909); experiment: Agonist activity at 5HT2C receptor expressed in […] cells assessed as intracellular calcium mobilization; assay type: functional, cell-based
T2 sequence (whole entry): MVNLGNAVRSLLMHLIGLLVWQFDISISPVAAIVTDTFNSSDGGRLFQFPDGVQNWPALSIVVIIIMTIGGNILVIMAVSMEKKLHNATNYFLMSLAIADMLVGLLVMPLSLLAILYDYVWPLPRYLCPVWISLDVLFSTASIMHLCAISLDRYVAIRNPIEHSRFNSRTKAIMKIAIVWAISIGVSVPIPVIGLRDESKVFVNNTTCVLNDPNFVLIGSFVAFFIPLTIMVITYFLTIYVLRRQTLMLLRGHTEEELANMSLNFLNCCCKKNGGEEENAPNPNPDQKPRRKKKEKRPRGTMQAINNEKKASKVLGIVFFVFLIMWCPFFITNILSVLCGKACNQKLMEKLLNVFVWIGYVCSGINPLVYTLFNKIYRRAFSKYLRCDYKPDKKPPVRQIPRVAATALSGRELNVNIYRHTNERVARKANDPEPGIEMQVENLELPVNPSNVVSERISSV
Outline: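 SR3T3 cells expressing recombinant rat 5-HT2C receptor; intracellular Ca2+ mobilization measured on FLIPR, as for the A7r5 assay. Emax taken relative to 5-HT. Values are means of at least three experiments.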

[7] = molecular target: T3, 5-hydroxytryptamine receptor 2C (Rattus norvegicus, UniProt P08909); experiment: Agonist activity at 5HT2C receptor expressed in […] cells assessed as intracellular calcium mobilization relative to 5HT
T3 sequence (P08909 whole entry): T2 sequence (whole entry)

Sequence of 5-hydroxytryptamine receptor 2B (P30994 whole entry): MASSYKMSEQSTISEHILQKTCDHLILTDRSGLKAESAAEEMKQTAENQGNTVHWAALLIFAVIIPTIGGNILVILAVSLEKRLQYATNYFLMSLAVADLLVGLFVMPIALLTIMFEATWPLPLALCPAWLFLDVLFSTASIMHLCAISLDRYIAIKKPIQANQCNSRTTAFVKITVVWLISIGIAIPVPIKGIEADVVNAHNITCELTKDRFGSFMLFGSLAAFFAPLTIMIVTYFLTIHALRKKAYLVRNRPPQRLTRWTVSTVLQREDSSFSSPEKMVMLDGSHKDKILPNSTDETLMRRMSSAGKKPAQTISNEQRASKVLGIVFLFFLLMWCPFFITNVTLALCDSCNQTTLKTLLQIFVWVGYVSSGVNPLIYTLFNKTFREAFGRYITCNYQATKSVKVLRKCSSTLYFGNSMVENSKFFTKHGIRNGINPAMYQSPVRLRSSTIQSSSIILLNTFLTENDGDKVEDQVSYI
T1 sequence (P14842 whole entry): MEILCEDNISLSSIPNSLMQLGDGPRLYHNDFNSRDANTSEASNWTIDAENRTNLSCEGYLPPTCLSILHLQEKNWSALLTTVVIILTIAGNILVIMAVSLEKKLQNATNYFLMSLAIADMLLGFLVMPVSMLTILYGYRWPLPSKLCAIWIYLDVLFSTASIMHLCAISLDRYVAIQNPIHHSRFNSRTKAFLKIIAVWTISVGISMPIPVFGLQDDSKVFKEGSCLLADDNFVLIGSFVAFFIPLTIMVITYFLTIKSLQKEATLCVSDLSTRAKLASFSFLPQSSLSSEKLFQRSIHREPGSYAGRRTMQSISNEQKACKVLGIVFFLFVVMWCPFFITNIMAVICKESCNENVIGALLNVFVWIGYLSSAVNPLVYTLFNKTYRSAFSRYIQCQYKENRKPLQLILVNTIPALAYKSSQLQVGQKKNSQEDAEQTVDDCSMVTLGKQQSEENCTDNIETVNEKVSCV
Sequence of 5-hydroxytryptamine receptor 2A (Rattus norvegicus) (P14842 whole entry): as above

Row | Compound | IC50 [1] [nM] | EC50 [2] [nM] | Emax [3] [%] | EC50 [4] [nM] | Emax [5] [%] | Activity (Cynomolgus monkey) [%] | Emax [6] [%] | EC50 [7] [nM] | EC50 (Cynomolgus monkey; Macaca fascicularis, Eye) [nM]
1 | C[C@@H](N)Cc1c2c(c(CC(=O)O)c3c1OCC3)OCC2 | 104 | 4970 | 45 | – | – | – | – | – | –
2 | Cc1noc(Cc2c3ccoc3c(C[C@@H](C)N)c3ccoc23)n1 | 0.38 | 16.9 | – | 23 | 60 | 27 | 95 | 82 | –
3 | C[C@@H](N)[C@@H](O)c1c2c(c(Br)c3c1OCC3)OCC2 (racemic) | 2.6 | 87.8 | 56 | – | – | – | – | – | –
4 | Cc1noc(-c2c3c(c(C[C@@H](C)N)c4c2OCC4)OCC3)n1 | 910 | 8190 | 27 | – | – | – | – | – | –
5 | Cc1noc(Cc2c3c(c(C[C@@H](C)N)c4c2OCC4)OCC3)n1 | 1.6 | 49.2 | – | 130 | 33 | – | 69 | 689 | –
6 | C[C@@H](N)Cc1c2c(c(CO)c3c1OCC3)OCC2 | 1 | 175 | 43 | – | – | – | – | – | –
7 | C[C@@H](N)Cc1c2c(c(CCC(=O)O)c3c1OCC3)OCC2 | 4700 | > 1000 | 15 | – | – | – | – | – | –
8 | Cc1noc(CCc2c3c(c(C[C@@H](C)N)c4c2OCC4)OCC3)n1 | 1 | > 10000 | 7 | – | – | – | – | – | –
9 | COC(=O)c1c2c(c(C[C@@H](C)N)c3c1OCC3)OCC2 | 14 | 880 | 48 | – | – | – | – | – | –
10 | COc1cc(C[C@@H](C)N)c(OC)cc1I | 0.46 | 17.8 | 33 | – | 33 | – | – | – | 2.72
11 | CC(N)Cc1c2c(c(Br)c3c1OCC3)OCC2 (stereo not given) | 0.3 | 13 | 47 | – | – | – | – | – | –
12 | COCCOCc1c2c(c(C[C@@H](C)N)c3c1OCC3)OCC2 | 0.88 | 71 | – | 5.8 | 50 | – | 93 | 8.6 | –
13 | C[C@@H](N)Cc1c2ccoc2c(CO)c2ccoc12 | 0.31 | 33 | 38 | – | – | – | – | – | –
14 | COC(=O)CCc1c2c(c(C[C@@H](C)N)c3c1OCC3)OCC2 | 0.86 | 26 | 40 | – | – | – | – | – | –
15 | C[C@@H](N)[C@H](O)c1c2c(c(Br)c3c1OCC3)OCC2 | 0.7 | 32.7 | – | 6.2 | 96 | 24 | 100 | 39 | –
16 | COCc1c2c(c(C[C@@H](C)N)c3c1OCC3)OCC2 | 0.28 | 12 | – | – | 54 | 36.8 | 99 | 12.6 | –
17 | COCc1c2ccoc2c(C[C@@H](C)N)c2ccoc12 | 0.11 | 3.6 | 72 | – | – | – | – | – | –
